Assay results pooled from the literature.
Protocols differ between the studies behind these lines.
Method: competition with immobilised ligand
RPS6KA6 C-terminal kinase domain: Ribosomal protein S6 kinase alpha-6, C-terminal kinase domain (RPS6KA6, Homo sapiens, UniProt Q9UK32)
RPS6KA6 N-terminal kinase domain: Ribosomal protein S6 kinase alpha-6, N-terminal kinase domain (RPS6KA6, Homo sapiens, UniProt Q9UK32)

SMILES	target	test	setting	remaining binding [%]
O=C(NCCCN1CCOCC1)c1ccc(Nc2ncc(Cl)c(-c3ccc(Cl)s3)n2)cc1	RPS6KA6 C-terminal kinase domain	binding	1 µM	85
Cc1cnn2ncc(-c3ccnc(N(C)C)n3)c2c1	RPS6KA6 N-terminal kinase domain	binding	1 µM	82
COc1cc(-c2cn(C3CCc4ccccc4N(CC(F)(F)F)C3=O)nn2)ccc1-n1ccc(C)n1 (stereo not drawn)	RPS6KA6 N-terminal kinase domain	cell-free assay	1 µM	81
COc1cc(C(=O)N2CCC(N3CCN(C)CC3)CC2)ccc1Nc1ncc2c(n1)N(C)c1ccccc1C(=O)N2C	RPS6KA6 C-terminal kinase domain	binding	10 µM	2.2
O=C(O)[C@H]1[C@H](Cn2nnc3ccccc3c2=O)CC[C@@H]1C(=O)c1ccc(OCCC2CCOCC2)cc1	RPS6KA6 C-terminal kinase domain	cell-free assay	1 µM	97
Cc1cnc(Nc2ccc(C(=O)N3CCC(N4CCCC4)CC3)cc2)nc1-c1cc2ccccc2s1	RPS6KA6 C-terminal kinase domain	binding	1 µM	72
O=C(NCC1CCOCC1)c1n[nH]cc1NC(=O)c1c(F)cccc1F	RPS6KA6 C-terminal kinase domain	binding	1 µM	99
CN(C)c1ncc(F)c(-c2cnn3ncccc23)n1	RPS6KA6 C-terminal kinase domain	binding	1 µM	98
COc1ncc2cc3ccccc3nc2c1C#N	RPS6KA6 N-terminal kinase domain	cell-free assay	5 µM	100
CN(c1nccc(-c2cnn3ncccc23)n1)C1CC1	RPS6KA6 N-terminal kinase domain	binding	1 µM	83
O=C(c1ccc(Nc2ncc(Cl)c(-c3cc4ccccc4s3)n2)cc1)N1CCC(N2CCCC2)CC1	RPS6KA6 N-terminal kinase domain	binding	1 µM	46
COc1cnc(Nc2cccc(S(N)(=O)=O)c2)nc1N1CCN(c2ccccc2)C(=O)C1	RPS6KA6 N-terminal kinase domain	binding	1 µM	79
N[C@H]1CCN(c2nccc(-c3cnn4ncccc34)n2)C1	RPS6KA6 C-terminal kinase domain	binding	1 µM	86
CN([C@@H]1CCc2c(CC(=O)O)c3ccccc3n2C1)S(=O)(=O)c1ccc(F)cc1	RPS6KA6 C-terminal kinase domain	cell-free assay	1 µM	100
c1cncc(-c2cccc(Nc3nccc(NC4CCCCC4)n3)c2)c1	RPS6KA6 C-terminal kinase domain	binding	10 µM	87
COc1ccc2c(c1)O[C@@H](c1ccc(OC)c(OC)c1)C[C@H]2NC(=O)C1(c2ccc3c(c2)OC(F)(F)O3)CC1	RPS6KA6 N-terminal kinase domain	cell-free assay	1 µM	84
CN(C)c1nccc(-c2cnc3ncccn23)n1	RPS6KA6 N-terminal kinase domain	binding	1 µM	69

SMILES	target	test	setting	remaining binding [%]
NS(=O)(=O)c1cc(NC(=O)C2(c3ccccc3Cl)CC2)ccc1Oc1cccc(Cl)c1	RPS6KA6 C-terminal kinase domain	cell-free assay	1 µM	96
O=C(c1ccc(Nc2nccc(-c3cc4ccccc4s3)n2)cc1)N1CCC(N2CCCC2)CC1	RPS6KA6 C-terminal kinase domain	binding	1 µM	63
F[C@@H]1CCN(c2nccc(-c3cnn4ncccc34)n2)C1	RPS6KA6 C-terminal kinase domain	binding	1 µM	92
O=C(c1ccc(Nc2ncc(Cl)c(-c3ccc(Cl)s3)n2)cc1)N1CCC(N2CCCC2)CC1	RPS6KA6 N-terminal kinase domain	binding	1 µM	41
Cc1c(C(=O)O)cc(-c2ccc(C3CCNCC3)cc2)c2ccc(-c3ccc(C(F)(F)F)cc3)cc12	RPS6KA6 C-terminal kinase domain	binding	1 µM	100
CNC(=O)[C@@H]1CC[C@@H](n2c(-c3ccc4cnccc4c3)nc3ccc(C(=O)NCc4cccc(C(N)=O)c4)cc32)C1	RPS6KA6 N-terminal kinase domain	binding	1 µM	100
FC(F)(F)Oc1cccc(-c2cnc3ccc(-c4ccncc4)nn23)c1	RPS6KA6 C-terminal kinase domain	binding	5 µM	34
O=C(NCCCN1CCOCC1)c1ccc(Nc2nccc(-c3cc4ccccc4s3)n2)cc1	RPS6KA6 N-terminal kinase domain	binding	1 µM	67
Nc1ncc2c(n1)-c1c([nH]c3ccc(C#CC4CC4)cc13)CCCC2	RPS6KA6 C-terminal kinase domain	binding	1 µM	91
CC1CCCN1c1nccc(-c2cnn3ncccc23)n1 (stereo not drawn)	RPS6KA6 N-terminal kinase domain	binding	1 µM	99
CCCCN(CCCC)C(=O)CN1C[C@@H](c2cc(OC)c3c(c2)OCO3)[C@H](C(=O)O)[C@H]1CC(C)(C)CCC	RPS6KA6 N-terminal kinase domain	cell-free assay	1 µM	96.6
COc1cnc(Nc2cccc(S(N)(=O)=O)c2)nc1N1CCN(c2ccccc2)CC1	RPS6KA6 C-terminal kinase domain	binding	1 µM	69
Cc1cc(-n2nc(Cc3cc(F)cc(C(F)(F)F)c3)nc2C)ccc1C(N)=O	RPS6KA6 N-terminal kinase domain	cell-free assay	1 µM	89
CCN1CCN(Cc2ccc(C(=O)Nc3ccc(C)c(Oc4ccc5c(c4)CC(=O)N5)c3)cc2C(F)(F)F)CC1	RPS6KA6 N-terminal kinase domain	binding	1 µM	100
CN(C)c1nccc(-c2cnn3ncccc23)n1	RPS6KA6 N-terminal kinase domain	binding	1 µM	92
O=C(Nc1c[nH]nc1C(=O)NC1CCNCC1)c1cc(F)cc(F)c1	RPS6KA6 N-terminal kinase domain	binding	1 µM	94
